# The RNAGym collection of RNA variant scans (doi:10.1038/s41586-018-0170-7)
# B1: tRNA (parent)
# chain: GUUCCGUUGGCGUAAUGGUAACGCGUCUCCCUCCUAAGGAGAAGACUGCGGGUUCGAGUCCCGUACGGAACG
# Variants of: B1
# Experiment: yeast fitness, log relative to wild type (ln ratio); higher = fitter; tRNA-Arg(CCU), competitive growth, 37 C, 1 M NaCl
# In short: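 Fitness is the natural log of a genotype's generation count divided by that of the wild type. A combinatorial library of tRNA-Arg(CCU) variants sat on a HIS3 centromeric plasmid in BY4742 lacking the chromosomal gene, from two independent transformations. Pools grew 4 generations in SC-HIS at 30 °C, then ~6.5 generations (~26.5 h) in SC-HIS 1M NaCl at 37 °C, with three outputs per input. Generations came from OD-scaled log2 output/input frequency, inverse-variance weighted across replicates, with variants counted by 125 bp paired-end Illumina sequencing.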
row,Variant,yeast fitness (ln)
1,AUUCCGUUGGCGUAAUGGUAACGCGUCUCCCUCCUAAGGAGAAGACUGCGGGUUCGAGUCCCGUAUGGAGUG,-0.287
2,GUUCCAUUGGCGUAAUGGUAACGCGUCUCCCUCCUAAGGAGACGAUUGCGGGUUCGAGUCCCGUAAGGAACG,-0.0495
3,AUUCCUUUGGCGUAAUGGUAACGCGUCUCCCUCCUAAGGAGAAGACUGCGGGUUCGAGUCCCGUAAGGGAUG,-0.032
4,AGUCCUUUGGCGUAAUGGUAACGCGUUUCCCUCCUAAGGAGACGAUUGCGGGUUCGAGUCCCGUACGGGAUG,-0.39
5,GCUCCGUUGGCGUAAUGGUAACGCGUUUCCCUCCUAAGGAGACGACUGCGGGUUCGAGUCCCGUACGGGGCG,-0.0551
6,GCUCCGUUGGCGUAAUGGUAACGCGUCUCCCUCCUAAGGAGAAGAUUGCGGGUUCGAGUCCCGUAUGGAACG,-0.171
7,AUUCCGUUGGCGUAAUGGUAACGCGUCUCCCUCCUAAGGAGAAGACUGCGGGUUCGAGUCCCGUAUGGAGCG,-0.107
8,GCUCCUUUGGCGUAAUGGUAACGCGUUUCCCUCCUAAGGAGACGACUGCGGGUUCGAGUCCCGUACGGGUCG,-0.271
9,GUUCCAUUGGCGUAAUGGUAACGCGUUUCCCUCCUAAGGAGACGAUUGCGGGUUCGAGUCCCGUACGGGACG,-0.166
10,ACUCCGUUGGCGUAAUGGUAACGCGUCUCCCUCCUAAGGAGAAGAUUGCGGGUUCGAGUCCCGUAUGGAUUG,-0.175
11,GUUCCUUUGGCGUAAUGGUAACGCGUCUCCCUCCUAAGGAGAAGAUUGCGGGUUCGAGUCCCGUAUGGAUCG,-0.297
12,ACUCCAUUGGCGUAAUGGUAACGCGUUUCCCUCCUAAGGAGACGAUUGCGGGUUCGAGUCCCGUACGGAUCG,-0.125
13,GCUCCGUUGGCGUAAUGGUAACGCGUUUCCCUCCUAAGGAGAAGAUUGCGGGUUCGAGUCCCGUAAGGGGCG,-0.227
14,GGUCCAUUGGCGUAAUGGUAACGCGUUUCCCUCCUAAGGAGACGACUGCGGGUUCGAGUCCCGUAAGGAACG,-0.237
15,GUUCCUUUGGCGUAAUGGUAACGCGUCUCCCUCCUAAGGAGACGACUGCGGGUUCGAGUCCCGUAUGGAACG,-0.23
16,GGUCCGUUGGCGUAAUGGUAACGCGUUUCCCUCCUAAGGAGAAGACUGCGGGUUCGAGUCCCGUAAGGGUCG,-0.155
17,GGUCCGUUGGCGUAAUGGUAACGCGUUUCCCUCCUAAGGAGAAGAUUGCGGGUUCGAGUCCCGUAUGGAUUG,-0.308
18,AUUCCGUUGGCGUAAUGGUAACGCGUUUCCCUCCUAAGGAGAAGACUGCGGGUUCGAGUCCCGUAUGGGUCG,-0.295
19,GCUCCUUUGGCGUAAUGGUAACGCGUUUCCCUCCUAAGGAGACGACUGCGGGUUCGAGUCCCGUACGGAACG,-0.0819

row,Variant,yeast fitness (ln)
1,AUUCCGUUGGCGUAAUGGUAACGCGUUUCCCUCCUAAGGAGACGAUUGCGGGUUCGAGUCCCGUACGGGUCG,-0.324
2,GUUCCAUUGGCGUAAUGGUAACGCGUCUCCCUCCUAAGGAGAAGAUUGCGGGUUCGAGUCCCGUAAGGAACG,-0.0719
3,GUUCCAUUGGCGUAAUGGUAACGCGUUUCCCUCCUAAGGAGAAGACUGCGGGUUCGAGUCCCGUAUGGAUCG,-0.188
4,AUUCCGUUGGCGUAAUGGUAACGCGUCUCCCUCCUAAGGAGAAGAUUGCGGGUUCGAGUCCCGUAAGGAAUG,-0.243
5,GCUCCAUUGGCGUAAUGGUAACGCGUCUCCCUCCUAAGGAGAAGACUGCGGGUUCGAGUCCCGUAUGGGUCG,-0.222
6,AGUCCGUUGGCGUAAUGGUAACGCGUUUCCCUCCUAAGGAGACGAUUGCGGGUUCGAGUCCCGUAAGGGUUG,-0.456
7,GGUCCUUUGGCGUAAUGGUAACGCGUUUCCCUCCUAAGGAGACGACUGCGGGUUCGAGUCCCGUACGGAGCG,-0.232
8,GUUCCGUUGGCGUAAUGGUAACGCGUUUCCCUCCUAAGGAGACGACUGCGGGUUCGAGUCCCGUACGGGGCG,-0.235
9,AUUCCGUUGGCGUAAUGGUAACGCGUUUCCCUCCUAAGGAGAAGAUUGCGGGUUCGAGUCCCGUAAGGAUCG,-0.182
10,ACUCCAUUGGCGUAAUGGUAACGCGUCUCCCUCCUAAGGAGACGAUUGCGGGUUCGAGUCCCGUACGGAUCG,-0.034
11,AUUCCAUUGGCGUAAUGGUAACGCGUUUCCCUCCUAAGGAGACGAUUGCGGGUUCGAGUCCCGUAAGGGGUG,-0.302
12,ACUCCAUUGGCGUAAUGGUAACGCGUCUCCCUCCUAAGGAGAAGACUGCGGGUUCGAGUCCCGUACGGGUUG,-0.281
13,AUUCCUUUGGCGUAAUGGUAACGCGUCUCCCUCCUAAGGAGAAGAUUGCGGGUUCGAGUCCCGUACGGGUUG,-0.321
14,GUUCCAUUGGCGUAAUGGUAACGCGUCUCCCUCCUAAGGAGAAGACUGCGGGUUCGAGUCCCGUACGGGAUG,-0.134
15,GCUCCGUUGGCGUAAUGGUAACGCGUUUCCCUCCUAAGGAGACGAUUGCGGGUUCGAGUCCCGUAUGGGGCG,-0.303
16,AUUCCUUUGGCGUAAUGGUAACGCGUCUCCCUCCUAAGGAGACGAUUGCGGGUUCGAGUCCCGUACGGAGCG,-0.201
17,AGUCCGUUGGCGUAAUGGUAACGCGUCUCCCUCCUAAGGAGAAGAUUGCGGGUUCGAGUCCCGUAAGGAGUG,-0.198
18,GUUCCGUUGGCGUAAUGGUAACGCGUCUCCCUCCUAAGGAGAAGACUGCGGGUUCGAGUCCCGUAAGGGACG,-0.0295
19,GGUCCAUUGGCGUAAUGGUAACGCGUCUCCCUCCUAAGGAGACGACUGCGGGUUCGAGUCCCGUAUGGGGUG,-0.304
